This is an account of results in publication PMC5966832 (Environmental science & technology, 2018).

Each structure is given as a SMILES string.

Data set [1] concerns human liver microsomes. As to the kind of experiment: Atropselective. Format: in vitro ADME. The conditions noted are these: for EF of the OH-PCB metabolite before racemization: representative extract, 15 min incubation, 50 μM PCB 91, HLMs from donor H5. In outline:
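Racemic PCB 91 at 50 μM was incubated 15 min at 37 °C with 0.1 mg/mL microsomes and 1 mM NADPH, in triplicate. Depletion runs used 5 or 50 μM, 120 min, 0.5 mg/mL protein and 0.5 mM NADPH. Metabolites were methylated with diazomethane. GC-μECD used a ChiralDex B-DM column (135 °C) for PCB 91, 5-91 and 4-91, and a G-TA column (140 °C) for 3-100. EF = E1/(E1+E2) by drop valley; mean ± SD.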

The format of data set [2] is physicochemical. The conditions noted are these: extract heated at 300 °C for 2 h; for EF of the OH-PCB metabolite after racemization: 15 min incubation, donor H5. In outline: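 Representative hexane extracts were placed in amber ampules and heated at 300 °C. One came from a pooled-HLM incubation; the other from a 50 μM PCB 91 incubation with donor H5 microsomes. Both were re-run by enantioselective GC-μECD, ChiralDex B-DM or G-TA column according to analyte. EF = E1/(E1+E2), drop valley method.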

Data set [3] has as its system human liver microsomes. It is filed as in vitro ADME. Particulars: for Difference in rate of metabolite formation, donor H1 vs. donor H5: individual donor HLM preparations. In a few lines: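 Pooled HLMs (50 donors, mixed gender) or female single-donor HLMs (H1–H5, age 20–58) were used. Buffer was 0.1 M phosphate pH 7.4 with 3 mM MgCl2. Pre-incubated 5 min at 37 °C, then started with substrate in DMSO (≤0.5% of volume), in triplicate. Stopped with ice-cold 0.5 M NaOH and heated 110 °C for 10 min. Extracts were methylated and run on GC-μECD against PCB 204 using relative response factors. Rates adjusted per nmol P450 or per mg protein.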

In the next data set the test system is recombinant rat CYP2B1. The conditions noted are these: E2-PCB 91 enriched; cited from earlier work.
For another data set, the system named is rat liver microsomes. Particulars: E2-PCB 91 enriched; cited from earlier work.

Turning to `Oc1cc(Cl)c(-c2ccc(Cl)cc2Cl)c(Cl)c1Cl` [4-91, 2,2′,3,4′,6-pentachlorobiphenyl-4-ol], the “EF of the OH-PCB metabolite before racemization” value in the data set on human liver microsomes [1] is given as 0.85. For the same compound, the “EF of the OH-PCB metabolite after racemization” value in data set [2] was found to be 0.51. Also, in the data set on human liver microsomes [3], the “Difference in rate of metabolite formation, donor H1 vs. donor H5” value (“Difference in rate” for short) is listed as 5.4 fold.

Consider `Oc1cc(Cl)c(Cl)c(-c2ccc(Cl)cc2Cl)c1Cl` [5-91, 2,2′,3,4′,6-pentachlorobiphenyl-5-ol], for which the “EF of the OH-PCB metabolite before racemization” value in the data set on human liver microsomes [1] is reported as 0.43. Moreover, in data set [2], the “EF of the OH-PCB metabolite after racemization” value was determined as 0.49. For the same compound, the “Difference in rate” value in the data set on human liver microsomes [3] was 19 fold.

On to `Oc1c(Cl)cc(Cl)c(-c2ccc(Cl)cc2Cl)c1Cl` [3-100, 2,2′,4,4′,6-pentachlorobiphenyl-3-ol], for which the “EF of the OH-PCB metabolite before racemization” value with human liver microsomes [1] stood at 0.87. Besides, the “EF of the OH-PCB metabolite after racemization” value in data set [2] worked out at 0.46. Moreover, the “Difference in rate” value in the data set with human liver microsomes [3] was 2.6 fold.

For the compound `Clc1ccc(-c2c(Cl)ccc(Cl)c2Cl)c(Cl)c1` [PCB 91, 2,2′,3,4′,6-pentachlorobiphenyl], the “EF of PCB 91, all other incubations” value in the data set with human liver microsomes [1] (high concentrations of racemic PCB 91) is reported as “near racemic”. The “EF of PCB 91 after racemization” value in data set [2] (2 h incubation, 5 μM PCB 91, pHLMs) is 0.50. Also, in the data set with human liver microsomes [3] (50 μM PCB 91, 0.1 mg/mL HLMs, 1 mM NADPH, 5 or 15 min, 37 °C), the “PCB 91 added to the incubation converted to OH-PCB metabolites” value is not above 2%. In addition, in the data set on recombinant rat CYP2B1, the “EF of PCB 91 in incubations with recombinant rat CYP2B1” value is reported as 0.45. In addition, the “EF of PCB 91 in incubations with rat liver microsomes” value with rat liver microsomes is recorded as 0.43.
